Screening data from PubChem.
PKA-R2B activ – PKA-R2B complex activation | activation, % at 11.4 µM | hit rate 0.079% among 340,000 | P22694+P31323 | AID 504700 | PKA-R2B holoenzyme dissociation, Cy5-IP20 fluorescence polarization; R2B truncated from residue 108, S112A mutant; 0% DMSO only, 100% 113 µM cGMP;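 active = activation above a cutoff set at the mean over all compounds plus 3 SD, cut at about 18% in these data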;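 note: higher means more holoenzyme dissociation and a rise in polarization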
Rev-erbA mod – modulates human Rev-erb alpha binding to DNA | hit rate 0.79% among 370,000 | activity, % at 10 µM | Rev-erbα–FITC-DNA binding, fluorescence polarization, 90 min;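 active = activity above about 14%, limit read from the data; passing the limit was not always enough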;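 note: 0% = DMSO wells with 35 nM protein and 100% = DMSO wells with 750 nM protein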
PKA-R1A act – activates the PKA-R1A holoenzyme complex; PKA-R1A dissociation, Cy5-IP20 fluorescence polarization; scaled: DMSO 0%, 113 µM cGMP 100%; hit rate 0.083% among 340,000; AID 504707; activation, % at 11.4 µM; P00514+P68181;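 active = percent activation above the mean of all tested compounds plus 3 SD, cut at about 19% in these data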;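 note: higher means more PKAc released from R1A so a rise in polarization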
PG9 Ab binder – binds the HIV-1 gp120 antibody PG9. TR-FRET gp120-PG9 antibody binding. inhibition, % at 6.7 µM. hit rate 0.43% among 360,000. AID 624416; in the data active = inhibition above about 8.5%
NR2E3 ag-1 – activates human NR2E3 receptor | Q9Y5X4 | CHO-S Gal4-NCOR/VP16-NR2E3 two-hybrid, luciferase | inhibition of corepressor binding, % at 3.98 µM | hit rate 0.35% among 360,000 | AID 602229;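 active = inhibition above the mean of all tested compounds plus 3 SD, cut at about 70% in these data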;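 note: 0% = DMSO with NR2E3 transfected cells and 100% = cells lacking NR2E3 construct; higher means lower luciferase signal from less NR2E3 corepressor binding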
Target sequence (Q9Y5X4 whole entry, looked up, the tested form may be a part): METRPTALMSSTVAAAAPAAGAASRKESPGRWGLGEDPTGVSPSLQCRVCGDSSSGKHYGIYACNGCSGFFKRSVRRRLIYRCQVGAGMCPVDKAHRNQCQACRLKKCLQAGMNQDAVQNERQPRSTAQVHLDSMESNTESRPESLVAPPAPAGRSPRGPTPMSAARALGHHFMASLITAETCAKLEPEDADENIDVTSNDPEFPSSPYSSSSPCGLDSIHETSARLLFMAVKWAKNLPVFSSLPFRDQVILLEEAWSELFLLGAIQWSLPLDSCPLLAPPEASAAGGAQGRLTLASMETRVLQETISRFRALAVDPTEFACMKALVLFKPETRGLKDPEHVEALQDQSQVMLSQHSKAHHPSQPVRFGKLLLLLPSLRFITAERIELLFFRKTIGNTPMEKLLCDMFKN
NR2E3 ag-2 – activates human photoreceptor nuclear receptor NR2E3; Q9Y5X4; GST-NR2E3/biotin-RetCOR TR-FRET, 1536-well; inhibition of corepressor binding, % at 4.78 µM; hit rate 0.12% among 320,000;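 active = percent inhibition above the cutoff of mean plus 3 SD of all tested compounds, set per screening campaign, cut at about 20% in these data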;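 note: 0% = DMSO wells and 100% = biotin wells as full block of FRET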
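Test system – NR2E3–RetCOR corepressor complex · Quantity – NR2E3 fusion 1.35 nM · Buffer or medium – Tris pH 7.5 · Incubation – Compound–protein incubation for 5 h at 4 °C · Technique – TR-FRET, Eu(K)-anti-GST donor, streptavidin-D2 acceptor, ex 340, em 617/671 nm · Evaluation – percent inhibition of 671/617 nm emission ratio versus biotin and DMSO controls · Plate – 1536-well format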
PG9 bind confirm – confirmation of small molecules binding HIV-1 gp120 antibody PG9 | TR-FRET PG9 antibody binding, biochemical | hit rate 90% among 1,500 | inhibition, % at 6.7 µM | shares compounds with PG9 Ab binder; in the data active = inhibition above about 9%
PGV04 counter – binds control antibody PGV04 in PG9 binder counter-screen | shares compounds with PG9 Ab binder | TR-FRET PGV04 antibody-gp120 binding, biochemical | inhibition, % at 6.7 µM | hit rate 95% among 1,500; in the data active = inhibition above about 9.5%
PG9 bind DR – small molecules binding HIV-1 gp120 antibody PG9 | shares compounds with PG9 Ab binder | TR-FRET PG9 antibody-gp120 binding inhibition | IC50, µM | 95 tested, under 10 active; in the data active = IC50 below about 10 µM
PGV04 binding DR – binds control antibody PGV04 in PG9 counter-screen; shares compounds with PG9 Ab binder; TR-FRET binding to control antibody PGV04; IC50, µM; hit rate 20% among 95; AID 651937
PG126 DR counter – counter-screen for PG9 binders: binding to control antibody PG126; hit rate 20% among 95; IC50, µM; TR-FRET binding to antibody PG126, counterscreen; shares compounds with PG9 Ab binder
Numbers without * were called inactive; i = inactive; / = no result shown. Most compounds without a hit are left out; they make up all but 1.6% or so of the library. Cut-off read from the data, not from the text of the source, unless noted: active = IC50 below about 9 µM; inactive = the rest.

SMILES | PKA-R2B activ | Rev-erbA mod | PKA-R1A act | PG9 Ab binder | NR2E3 ag-1 | NR2E3 ag-2 | PG9 bind confirm | PGV04 counter | others
CC(C)NC(=O)C1(N2C(=O)c3ccccc3C2=O)CCCC1 | -13 | -6 | -10 | -1 | 2 | / | / | /
Cc1c(C(=O)NCc2cccc([N+](=O)[O-])c2)sc(=O)n1Cc1ccccc1F | / | -1 | / | 0 | 19 | / | / | /
CC(C)CC(=O)NC(=S)Nc1sc2c(c1C(N)=O)CCC2 | -4 | 3 | 6 | 17* | -45 | -2 | 26* | 33*
COc1ccc(CN(C)C(C#Cc2ccccc2)Cc2ccccc2)c(OC)c1 (configuration not stated) | / | 2 | / | / | / | / | / | /
Cc1cccc(NC(=O)CSc2ncnc3sc(C)c(C)c23)n1 | -17 | -2 | -5 | 1 | -16 | / | / | /
COc1ccc(-c2ccc3c(n2)CCCN3S(=O)(=O)c2cccs2)cc1 | / | 2 | / | -1 | / | / | / | /
CN[C@H]1C[C@H]2c3[nH]c4cccc(-c5ccc6c(c5)OCO6)c4c3CCN2C[C@H]1[C@H](C)O | / | 6 | / | / | / | / | / | /
Cc1cccc(NC(=O)CSc2cccc[n+]2[O-])c1C | -6 | -8 | -5 | 16* | -5 | / | 9.3* | 11*
CC(C)(C)c1nc(SCC(=O)NC2CCCC2)c2ccccc2n1 | -6 | 3 | -7 | 9.9* | 2 | 2 | 13* | 17*
COc1ccc(-c2nnc(SCc3nc4ccccc4c(=O)[nH]3)o2)cc1 | -9 | 7 | -2 | 8.9* | -15 | -1 | 12* | 14*
Cc1nn(CC(=O)Nc2ccc(Cl)cc2Cl)c(=O)c2ccccc12 | -6 | 10 | -14 | 9.1* | -3 | -2 | 25* | 40*
C=CCN(C)CC#Cc1ccccc1C | / | -5 | / | / | / | / | / | /
O=C(Nc1ccc2c(c1)Cc1cc([N+](=O)[O-])ccc1-2)C(F)(F)F | / | 9 | / | -2 | -19 | / | / | /
O=C1C(=O)N(Cc2ccncc2)C(c2ccccc2F)/C1=C(\O)c1ccc2c(c1)OCCO2 (configuration not stated) | -19 | 1 | -5 | 16* | 1 | 7 | 32* | 31* | PG9 bind DR=i;PGV04 binding DR=5.3*;PG126 DR counter=7.8*
CC(=O)Nc1ccc(S(=O)(=O)Nc2nc3cc4c(cc3nc2Cl)OCCO4)cc1 | 1 | -4 | -6 | 13* | -23 | 19 | 26* | 35*
NC1=[N+](Cc2ccccc2)C[C@H]2C(=C3CCCC[C@H]3n3c(=O)n(-c4ccccc4)c(=O)n32)N1 | / | -6 | / | / | / | / | / | /
CN(C)c1ccc(/C=C/c2cccc[n+]2[O-])cc1 | / | 4 | / | -10 | -81 | -1 | / | /
O=C(Nc1ccc2ccccc2c1)C1CC2CCC1C2 (configuration not stated) | / | -1 | / | / | / | / | / | /
Cc1ccc(S(=O)(=O)NCC2CN(S(=O)(=O)c3ccc(C)cc3)c3ccccc3C(=O)N2c2ccc(F)cc2)cc1 (configuration not stated) | / | 1 | / | / | / | / | / | /
FC(F)(F)c1nc(=S)c2ccccc2[nH]1 | 4 | -2 | 0 | 17* | -13 | / | 11* | 9.9*
Cc1cnc(NC(=O)c2ccc3c(c2)OCCO3)s1 | 5 | 4 | -7 | 0 | -62 | -2 | / | /
